In publication PMC4678411 (Journal of Medicinal Chemistry, 2015):
Values after ≈ are worked out from the molar mass of the structure shown.

Legend:
[1] = test system: HT-29 human colon adenocarcinoma cell line; experiment: Efficacy study in a mouse model of human colon adenocarcinoma; assay type: in vivo, female athymic nude mice; details: for test-article related deaths: 0.9 mg/kg IP, ten mice
Outline: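 Female athymic nude mice aged 7–9 weeks, acclimated ≥7 days. Implanted s.c. in the right flank with 1.74 × 10^6 mycoplasma-negative HT-29 cells in 50% Matrigel/medium. Randomized at mean 110 mm3, 10 per group. Dosed IP in USP saline (0.2 mL) by group-mean body weight, daily or intermittently, for 28 days. Caliper volume (L × W²/2) measured ≥twice weekly, plus necropsy tumor weight, survival, body weight and clinical signs.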

[2] = Aqueous solubility determination; assay type: physicochemical; details: pH 7.4
Outline: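 About 5 mg excess solid in Tris buffer pH 7.4, in triplicate. Sonicated, vortexed, then shaken at 100 shakes/min at 25 °C for 24 h. Solid removed by centrifugation and filtration; filtrate diluted. Quantified by HPLC on a C18 column with photodiode-array detection, using an acetonitrile (10–70%)/10 mM sodium phosphate pH 7 gradient over 20 min.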

[3] = Chemical hydrolysis stability study at 40-70 °C with Arrhenius extrapolation; assay type: physicochemical; details: for extrapolated pseudo-first-order rate constant (kobsd) for hydrolysis: extrapolated from Arrhenius plot; for pseudo-first-order rate constant (kobsd) of hydrolysis: pH 7.4; for half-life: pH 7.4, calculated half-life (t1/2) of hydrolysis
Outline: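 Test compound dissolved in Sodium Chloride Injection USP at 20.0 mg/100 mL ("high") or 3.00 mg/100 mL ("low"). Flame-sealed in sterilized ampules and held at 70, 60, 50 or 40 °C, sampled at intervals over hours (70, 60 °C) or days (50, 40 °C). Analysed by HPLC. Ea came from an Arrhenius plot, which was extrapolated to give kobsd, t1/2 and t90 at 25 and 4 °C.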

[4] = test system: A2780 human ovarian cancer cell line; experiment: Efficacy study in a mouse model of human ovarian cancer; assay type: in vivo, female athymic nude mice
Outline: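 A2780 cells (RPMI 1640/10% FBS, mycoplasma-negative) implanted s.c. at 2.5 × 10^6 in 50% Matrigel into female athymic nude mice aged 7–9 weeks. Randomized at mean 188 mm3, 10 per group. Daily IP or oral-gavage doses of 0.1–1.2 mg/kg in USP saline for 30 days. Controls were vehicle and carboplatin 60 mg/kg twice weekly. Tumor volume (L × W²/2), survival and clinical signs tracked.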

[5] = test system: alkaline phosphatase from bovine intestinal mucosa; details: no enzyme; cited from earlier work
[6] = clinical trials, patients; cited from earlier work

CC(C)[C@]12O[C@H]1[C@@H]1O[C@]13[C@]1(O[C@H]1C[C@H]1C4=C(CC[C@@]13C)C(=O)OC4)[C@@H]2OCOP(=O)([O-])[O-].[Na+].[Na+] [Compound 4, Sodium (((5bS,6aS,7aR,8R,8aS,9aS,9bS,10aS,10bS)-8a-Isopropyl-10b-methyl-3-oxo-1,2,3,5,5b,6,6a,8,8a,9a,9b,10b-dodecahydrotris(oxireno)[2′,3′:4b,5;2″,3″:6,7;2‴,3‴:8a,9]phenanthro[1,2-c]furan-8-yl)oxy)methyl Phosphate]
mice that survived until the end of the study ([1]; 0.9 mg/kg IP daily for 2 weeks followed by 3×/week): 9/10 | mice that survived until the end of the study ([1]; 0.9 mg/kg IP daily for 4 weeks): 7/10 | tumor status of all mice surviving until the end of the study ([1]; 0.9 mg/kg IP daily for 4 weeks or daily for 2 weeks followed by 3×/week): tumor free | effect on xenograft tumors, intermittent regimens ([1]; 0.9 mg/kg IP less frequently than daily or with a break from daily dosing): effective | test-article related deaths ([1]; QD for 2 weeks group): 1 | test-article related deaths ([1]; QD for 2 weeks then 3×/week group): 1 | test-article related deaths ([1]; QD for 4 weeks group): 3 | tolerability ([1]; IP, 0.1-0.9 mg/kg, all regimens): generally well tolerated | effect on xenograft tumors ([1]; administered daily IP, dose levels from 0.3 to 0.9 mg/kg, 28 days): effective in reducing or eliminating xenograft tumors | solubility enhancement by prodrug formation versus triptolide [2]: 3600 times | extrapolated pseudo-first-order rate constant (kobsd) for hydrolysis ([3]; 4 °C): 6.5 × 10^–6 h^–1 | extrapolated pseudo-first-order rate constant (kobsd) for hydrolysis ([3]; 25 °C): 8.6 × 10^–5 h^–1 | pseudo-first-order rate constant (kobsd) of hydrolysis ([3]; 40 °C): 0.000494 h^–1 | pseudo-first-order rate constant (kobsd) of hydrolysis ([3]; 50 °C): 0.001052 h^–1 | pseudo-first-order rate constant (kobsd) of hydrolysis ([3]; 60 °C): 0.002482 h^–1 | pseudo-first-order rate constant (kobsd) of hydrolysis ([3]; 70 °C): 0.008659 h^–1 | activation energy (Ea) of hydrolysis ([3]; from Arrhenius plot, pH 7.4, 40-70 °C): 15.2 kcal/mol | half-life ([3]; 4 °C): 4460 days | half-life ([3]; 25 °C): 336 days | efficacy and tolerability ([4]; intraperitoneal injection, daily doses of 0.6 or 0.9 mg/kg (data not shown)): effective and well tolerated | efficacy ([4]; oral gavage, daily doses of 0.6 or 0.9 mg/kg, slightly higher rates of morbidity and mortality): effective | stability in a similar assay in the absence of alkaline phosphatase [5]: stable for 1 h

CC(C)[C@]12O[C@H]1[C@@H]1O[C@]13[C@]1(O[C@H]1C[C@H]1C4=C(CC[C@@]13C)C(=O)OC4)[C@@H]2O [triptolide, Triptolide, reference compound]
solubility at 24 h ([2]; Tris buffer): 17 µg/mL (≈ 47.2 µM)

CC(C)[C@]12O[C@H]1[C@@H]1O[C@]13[C@]1(O[C@H]1C[C@H]1C4=C(CC[C@@]13C)C(=O)OC4)[C@@H]2OC(=O)CCC(=O)O [omtriptolide, triptolide succinate]
cleavage of the prodrug moiety [6]: slow and incomplete
